Results: ChEMBL document CHEMBL1139231 (J Med Chem, 2007)
The source made the active and inactive calls. The calls are words filed in the database; no cut-off is given here.

Legend:
[1] = target: T1, Sodium-dependent dopamine transporter (Homo sapiens, UniProt Q01959); assay: Displacement of [125I]RTI-55 from human DAT expressing HEK293 cells; format: cell-based
[2] = target: T2, Sodium-dependent noradrenaline transporter (Homo sapiens, UniProt P23975); assay: Inhibition of [3H]NE uptake into human NET expressing HEK293 cells; format: cell-based
T2 sequence (P23975 whole entry): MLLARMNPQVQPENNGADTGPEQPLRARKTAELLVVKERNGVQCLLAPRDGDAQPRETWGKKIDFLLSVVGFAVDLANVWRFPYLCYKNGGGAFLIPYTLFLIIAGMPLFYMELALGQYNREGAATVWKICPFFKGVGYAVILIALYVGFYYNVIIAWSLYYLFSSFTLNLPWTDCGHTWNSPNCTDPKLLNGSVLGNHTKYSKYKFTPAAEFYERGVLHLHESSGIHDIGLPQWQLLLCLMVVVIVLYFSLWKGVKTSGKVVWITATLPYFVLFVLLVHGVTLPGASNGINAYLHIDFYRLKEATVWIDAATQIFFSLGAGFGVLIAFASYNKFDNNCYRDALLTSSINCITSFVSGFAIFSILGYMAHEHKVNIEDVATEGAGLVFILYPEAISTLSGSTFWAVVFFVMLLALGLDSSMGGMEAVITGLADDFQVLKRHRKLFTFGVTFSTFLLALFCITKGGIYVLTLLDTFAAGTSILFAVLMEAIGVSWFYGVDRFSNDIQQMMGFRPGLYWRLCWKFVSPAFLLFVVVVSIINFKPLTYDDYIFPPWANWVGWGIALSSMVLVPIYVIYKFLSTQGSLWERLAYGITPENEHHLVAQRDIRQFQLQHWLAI

[3] = target: T1, Sodium-dependent dopamine transporter; assay: Inhibition of [3H]DA uptake at human DAT expressing HEK293 cells; format: cell-based
Outline: (§1)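 Intact HEK293 cells stably expressing human SERT or DAT, scraped and triturated, preincubated with drug 10 min at 25 °C in Krebs-HEPES pH 7.4; [3H]5-HT or [3H]DA (20 nM final) added for 10 min; filtration, scintillation counting. Nonspecific: 5 µM imipramine (SERT) or 5 µM mazindol (DAT). Triplicate points, ≥3 experiments.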

[4] = target: T3, Sodium-dependent serotonin transporter (Homo sapiens, UniProt P31645); assay: Inhibition of [3H]5-HT uptake into human SERT expressing HEK293 cells; format: cell-based; outline: as §1
T3 sequence (P31645 whole entry): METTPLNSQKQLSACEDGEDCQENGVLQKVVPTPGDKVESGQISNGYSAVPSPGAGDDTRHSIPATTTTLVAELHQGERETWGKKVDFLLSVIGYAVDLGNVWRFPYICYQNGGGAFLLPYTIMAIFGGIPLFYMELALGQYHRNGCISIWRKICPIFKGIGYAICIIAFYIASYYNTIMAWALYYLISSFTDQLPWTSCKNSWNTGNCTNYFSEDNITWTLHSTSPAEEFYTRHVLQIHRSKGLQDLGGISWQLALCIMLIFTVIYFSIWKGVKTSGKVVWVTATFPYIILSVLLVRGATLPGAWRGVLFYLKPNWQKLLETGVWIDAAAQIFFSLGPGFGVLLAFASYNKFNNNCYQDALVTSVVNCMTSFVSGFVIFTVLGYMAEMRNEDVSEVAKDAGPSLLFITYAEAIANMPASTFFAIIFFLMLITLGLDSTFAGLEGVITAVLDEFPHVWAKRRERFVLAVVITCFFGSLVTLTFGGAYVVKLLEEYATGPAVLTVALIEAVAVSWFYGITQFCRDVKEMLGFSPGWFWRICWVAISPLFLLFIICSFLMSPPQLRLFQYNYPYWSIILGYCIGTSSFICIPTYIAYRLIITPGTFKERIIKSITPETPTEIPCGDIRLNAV

[5] = target: T3, Sodium-dependent serotonin transporter; assay: Displacement of [125I]RTI-55 from human SERT expressing HEK293 cells; format: cell-based
Outline: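 Membranes from HEK293 cells stably expressing human DAT or SERT (lysed in hypotonic HEPES/EDTA, pelleted, resuspended in 0.32 M sucrose) preincubated with drug 10 min at rt, then [125I]RTI-55 added; 90 min rt in dark; filtration, scintillation counting. Krebs-HEPES buffer pH 7.4. Nonspecific: 5 µM mazindol (DAT) or 5 µM imipramine (SERT). Duplicate points, ≥3 experiments.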

[6] = target: T2, Sodium-dependent noradrenaline transporter; assay: Displacement of [125I]RTI-55 from human NET expressing HEK293 cells; format: cell-based
Mus musculus = assay: Effect on locomotor activity in Swiss-Webster mouse at 30 mg/kg; format: functional, organism-based; set-up: dose 30 mg/kg
Outline: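 Nonhabituated male Swiss-Webster mice (Hsd:ND4, 2-3 months), groups of eight, dosed ip (vehicle deionized water) immediately before testing; horizontal photobeam interruptions counted per 10 min over 8 h, one mouse per chamber, starting 2 h after lights on; compared with vehicle, p < 0.05.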

T1 sequence (Q01959 whole entry): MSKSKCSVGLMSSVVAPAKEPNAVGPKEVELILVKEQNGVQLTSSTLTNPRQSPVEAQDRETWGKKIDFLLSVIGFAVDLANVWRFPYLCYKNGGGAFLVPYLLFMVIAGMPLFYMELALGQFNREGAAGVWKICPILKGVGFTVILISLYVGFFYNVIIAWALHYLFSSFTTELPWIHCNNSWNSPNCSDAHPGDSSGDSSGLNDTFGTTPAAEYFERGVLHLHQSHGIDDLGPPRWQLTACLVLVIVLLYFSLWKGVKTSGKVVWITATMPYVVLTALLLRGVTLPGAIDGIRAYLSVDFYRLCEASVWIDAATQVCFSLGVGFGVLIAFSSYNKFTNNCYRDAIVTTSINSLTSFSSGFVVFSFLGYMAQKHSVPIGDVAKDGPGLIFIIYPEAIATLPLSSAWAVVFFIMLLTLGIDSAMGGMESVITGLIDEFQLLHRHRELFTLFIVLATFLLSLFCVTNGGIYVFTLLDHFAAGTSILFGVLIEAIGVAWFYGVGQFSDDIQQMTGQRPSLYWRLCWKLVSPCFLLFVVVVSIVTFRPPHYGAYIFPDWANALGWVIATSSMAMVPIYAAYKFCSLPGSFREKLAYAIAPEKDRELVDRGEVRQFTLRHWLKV

SMILES | Ki [1] [µM] | IC50 [2] [µM] | IC50 [3] [µM] | IC50 [4] [µM] | Ki [5] [µM] | Ki [6] [µM] | Activity (Mus musculus)
CC(C)CC(c1ccc(C(C)C)cc1)C1CCCCN1 (stereo not given) | > 6.5 | > 8.7 | > 9.1 |  |  |  | 
CCCC(c1ccc(Cl)cc1)C1CCCCN1 (stereo not given) | 0.011 | 0.05 | 0.0074 | 2.9 | 2.7 | 0.2 | 
CC(C)C(c1ccc(Cl)cc1)C1CCCCN1 (stereo not given) |  |  |  |  | > 10000 | > 10000 | 
Clc1ccc(C(CCc2ccccc2)C2CCCCN2)cc1 (stereo not given) |  |  |  | 0.21 | 1.8 |  | 
CC(=O)C(c1ccccc1)C1CCCCN1 (stereo not given) | 0.37 | 0.22 | 0.19 | > 9.7 | 7.8 | 2.7 | 
Clc1ccc(C(Cc2ccccc2)C2CCCCN2)cc1 (stereo not given) |  | > 8.8 |  |  |  |  | 
CC(C)(C)CC(c1ccc(Cl)cc1)C1CCCCN1 (stereo not given) |  |  |  | > 8.3 |  | > 5.5 | 
CCC(c1ccc(Cl)cc1)C1CCCCN1 (stereo not given) | 1.8 | 1.3 | 2.8 | 4.1 | 4.2 | > 9.2 | 
CC(C)CC(c1ccc(Cl)c(Cl)c1)C1CCCCN1C (stereo not given) |  | 0.028 |  |  |  |  | 
COc1cccc(C(CC(C)C)C2CCCCN2)c1 (stereo in doubt; form 1) | 0.022 | 0.33 | 0.035 | 2.7 | 4.2 | 3.8 | 
COc1ccc(C(CC(C)C)C2CCCCN2)cc1 (stereo in doubt; form 1) | 0.052 | 0.41 | 0.025 | 3.5 | 2.8 | 3.1 | 
CC(C)CC(c1ccc(Cl)c(Cl)c1)C1CCCCN1 (stereo in doubt; form 1) | 0.001 | 0.009 | 0.0055 | 1.1 | 1.6 | 0.025 | 
COC(=O)C(c1ccc(Cl)cc1)C1CCCCN1 (stereo in doubt; form 1) |  |  |  | > 9.8 |  |  | 
CC(c1ccc(Cl)cc1)C1CCCCN1 (stereo in doubt; form 1) | 0.18 | 0.035 | 0.022 | 1.9 | 4.9 | 0.36 | 
CCC(CC)C(c1ccc(Cl)cc1)C1CCCCN1 (stereo in doubt; form 1) | 0.4 | 0.33 | 0.24 | > 9.4 | 3.9 | 0.97 | 
CC(C)CC(c1cccc(Cl)c1)C1CCCCN1 (stereo in doubt; form 1) | 0.0037 | 0.014 | 0.0028 | 2.1 |  | 0.023 | 
CCCC(c1ccc(Cl)c(Cl)c1)C1CCCCN1 (stereo in doubt; form 1) | 0.00097 | 0.0081 | 0.0045 | 0.56 | 1.8 | 0.0039 | 
CCCCCC(c1ccc(Cl)cc1)C1CCCCN1 (stereo in doubt; form 1) | 0.023 | 0.049 | 0.045 | 1.5 | 2.2 | 0.16 | 

SMILES | Ki [1] [µM] | IC50 [2] [µM] | IC50 [3] [µM] | IC50 [4] [µM] | Ki [5] [µM] | Ki [6] [µM] | Activity (Mus musculus)
CC(C)CCC(c1ccc(Cl)cc1)C1CCCCN1 (stereo in doubt; form 1) | 0.0036 | 0.21 | 0.014 | 7.3 | 5 | 0.83 | 
CCCCC(c1ccc(Cl)c(Cl)c1)C1CCCCN1 (stereo in doubt; form 1) | 0.0023 | 0.027 | 0.0057 | 1.4 | 1.3 | 0.012 | 
Clc1ccc(C(CCCc2ccccc2)C2CCCCN2)cc1 (stereo in doubt; form 1) | 0.44 | 0.6 | 0.29 | 1.6 | 0.7 | 0.49 | 
CC(C)CC(c1ccc(Cl)cc1)C1CCCCN1 (stereo in doubt; form 1) |  |  |  |  |  |  | Active
COc1cccc(C(CC(C)C)C2CCCCN2)c1 (stereo in doubt; form 2) | 0.95 | 1.4 | 0.14 | 2.6 | 3.8 | 12 | 
COc1ccc(C(CC(C)C)C2CCCCN2)cc1 (stereo in doubt; form 2) | 0.77 | 1.6 | 0.4 | 1.2 | 0.95 | 16 | 
CC(C)CC(c1ccc(Cl)c(Cl)c1)C1CCCCN1 (stereo in doubt; form 2) | 0.031 | 0.019 | 0.013 | 0.29 | 0.45 | 0.12 | 
COC(=O)C(c1ccc(Cl)cc1)C1CCCCN1 (stereo in doubt; form 2) |  |  |  | > 10000 |  | > 6.1 | 
CC(c1ccc(Cl)cc1)C1CCCCN1 (stereo in doubt; form 2) | > 3.9 | 3.2 | 1.5 | 4.7 | > 9.1 | > 6.3 | 
CCC(CC)C(c1ccc(Cl)cc1)C1CCCCN1 (stereo in doubt; form 2) | > 5.7 | 3.8 | 1.2 | > 9.6 | 4.8 | 4.3 | 
CC(C)CC(c1cccc(Cl)c1)C1CCCCN1 (stereo in doubt; form 2) | 0.14 | 0.073 | 0.088 | 0.87 |  | 0.34 | 
CCCC(c1ccc(Cl)c(Cl)c1)C1CCCCN1 (stereo in doubt; form 2) | 0.043 | 0.047 | 0.088 | 0.18 | 0.45 | 0.03 | 
CCCCCC(c1ccc(Cl)cc1)C1CCCCN1 (stereo in doubt; form 2) | 0.87 | 0.86 | 0.65 | 1.7 | 3.6 | 1.5 | 
CC(C)CC(c1ccc(Cl)cc1)C1CCCCN1 (stereo in doubt; form 2) | 0.17 | 0.75 | 0.38 |  |  | 4.5 | 
CC(C)CCC(c1ccc(Cl)cc1)C1CCCCN1 (stereo in doubt; form 2) | 0.51 | 3 | 0.68 | > 8.3 | 6.7 | 12 | 
CCCCC(c1ccc(Cl)c(Cl)c1)C1CCCCN1 (stereo in doubt; form 2) | 0.029 | 0.063 | 0.067 | 0.55 | 1.1 | 0.031 | 
Clc1ccc(C(CCCc2ccccc2)C2CCCCN2)cc1 (stereo in doubt; form 2) | 2.9 | 1.7 | 1.4 | 1.2 | 1.5 | 1.5 | 
COC(=O)C(c1ccccc1)C1CCCCN1 (stereo not given) [METHYLPHENIDATE] |  | 0.061 |  | 5.1 |  | 0.66 | 
